ChEMBL document CHEMBL1145070, “Potent, small-molecule inhibitors of human mast cell tryptase. Antiasthmatic action of a dipeptide-based transition-state analogue containing a benzothiazole ketone” (J Med Chem, 2003)
The source made the active and inactive calls.

How the values were obtained:
Tryptase beta-1 [1] = molecular target: T1, Tryptase beta-1 (Homo sapiens, UniProt Q15661); assay: In vitro inhibition of human Tryptase beta.
Target sequence in this assay (Q15661 whole entry): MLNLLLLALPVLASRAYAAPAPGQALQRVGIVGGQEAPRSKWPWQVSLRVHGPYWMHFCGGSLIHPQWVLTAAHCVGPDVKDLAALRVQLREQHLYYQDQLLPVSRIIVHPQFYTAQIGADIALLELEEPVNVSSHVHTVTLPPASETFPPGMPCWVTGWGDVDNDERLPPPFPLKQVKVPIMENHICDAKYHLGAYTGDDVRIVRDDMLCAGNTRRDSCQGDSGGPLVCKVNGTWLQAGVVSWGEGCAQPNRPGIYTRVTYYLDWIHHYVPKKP

Tryptase beta-1 [2] = molecular target: T1, Tryptase beta-1; assay: Inhibitory activity of compound was determined against human Tryptase beta; NA= not active (<10% inhibition at 100 uM)
Procedure, shortened: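 β-Tryptase chromogenic assay, with absorbance read at 405 nm at 37 °C for 30 min after enzyme addition. […] Percent inhibition came from initial slopes versus the no-inhibitor control, fitted with a four-parameter logistic model.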
Target sequence in this assay (Q15661 31-275 limits assumed): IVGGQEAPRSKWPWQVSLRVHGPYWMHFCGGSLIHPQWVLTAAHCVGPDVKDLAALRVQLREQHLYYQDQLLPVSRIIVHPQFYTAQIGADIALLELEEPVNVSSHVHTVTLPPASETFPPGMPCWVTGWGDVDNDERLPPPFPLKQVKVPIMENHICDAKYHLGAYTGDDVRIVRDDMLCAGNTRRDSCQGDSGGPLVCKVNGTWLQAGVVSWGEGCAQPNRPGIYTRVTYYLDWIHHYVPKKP

[3] = system: Cationic trypsin (Bos taurus); assay: Beta-Trypsin inhibitory activity of compound was determined; NA= not active (<10% inhibition at 100 uM)
[4] = Ratio of Ki value kallikrein to that of Ki value of tryptase
[5] = system: Cationic trypsin (Bos taurus); assay: Ratio of Ki value of bovine trypsin to that of Ki value of tryptase
[6] = Ratio of Ki value plasmin to that of Ki value of tryptase
[7] = molecular target: Thrombin & trypsin (Homo sapiens) (UniProt P00734+P07477+P07478+P35030); assay: Ratio of Ki value thrombin to that of Ki value of tryptase; type: protein assay
Tryptase beta-1 [8] = molecular target: T1, Tryptase beta-1; assay: Inhibitory activity of compound was determined against human Tryptase beta
Target sequence in this assay (Q15661 whole entry): as the sequence (Q15661 whole entry) above

| SMILES | Ki (Tryptase beta-1 [1]) [nM] | also measured |
| --- | --- | --- |
| CC(=O)N1CC[C@H]1C(=O)N[C@@H](CCCN=C(N)N)C(=O)c1nc2ccccc2s1 | 20 | – |
| CC(=O)N1CC(=O)C[C@H]1C(=O)N[C@@H](CCCN=C(N)N)C(=O)c1nc2ccccc2s1 | 73 | – |
| CCCC(NC(=O)[C@@H]1C[C@@H](O)CN1C(C)=O)C(=O)c1nc2ccccc2s1 (some centres undefined) | – | NA (Tryptase beta-1 [2]): inactive; NA [3]: inactive |
| CC(=O)N1C[C@H](O)C[C@H]1C(=O)N[C@@H](CCCNC(=N)N)C(=O)c1nc2ccccc2s1 | 22 | – |
| N=C(N)NCCC[C@H](NC(=O)[C@@H]1CCCN1Cc1ccccc1)C(=O)c1nc2ccccc2s1 | 250 | – |
| CC(=O)N[C@@H](CC(C)C)C(=O)N[C@@H](CCCN=C(N)N)C(=O)c1nc2ccccc2s1 | 41 | – |
| CC(=O)N1C[C@H](O)C[C@H]1C(=O)NC(CCCN=C(N)N)C(=O)c1nccs1 (some centres undefined) | 180 | – |
| CC(=O)N1CC=C[C@H]1C(=O)N[C@@H](CCCN=C(N)N)C(=O)c1nc2ccccc2s1 | 38 | – |
| CC(=O)N1C[C@H](O)C[C@H]1C(=O)N[C@@H](CCCNC(=N)N)C(=O)c1nc2ccccc2s1 (stereo in doubt; (2S) 6) | 10 | – |
| N=C(N)NCCC[C@H](NC(=O)c1ccc2ccccc2c1O)C(=O)N1CCCC1C(N)=O (some centres undefined) | 330 | Selectivity [4]: > 3000; Selectivity [5]: 0.5; Selectivity [6]: > 3000; Selectivity [7]: 1.3 |
| N=C(N)NCCCC(NC(=O)C1CCCC1)C(=O)c1nc2ccccc2s1 (centres undefined) | 88 | – |
| CN[C@H](Cc1ccccc1)C(=O)N1CCC[C@H]1C(=O)N[C@@H](CCCN=C(N)N)C(=O)c1nc2ccccc2s1 | 6.5 | – |
| CC(=O)N1CCC[C@H]1C(=O)NC(CCCN=C(N)N)C(O)c1nc2ccccc2s1 (some centres undefined) | – | NA (Tryptase beta-1 [2]): inactive; NA [3]: inactive |
| CC(=O)NCC(=O)N[C@@H](CCCN=C(N)N)C(=O)c1nc2ccccc2s1 | 470 | – |
| CC(=O)N1C[C@H](O)C[C@H]1C(=O)NC(CCCN)C(=O)c1nc2ccccc2s1 (some centres undefined) | 90 | – |
| COS(=O)(=O)N1CCC[C@H]1C(=O)N[C@@H](CCCN=C(N)N)C(=O)c1nc2ccccc2s1 | 33 | – |
| CC(=O)N1C[C@H](O)C[C@H]1C(=O)N[C@@H](CCCNC(=N)N)C(=O)c1nc2ccccc2s1 (stereo in doubt; (2R) 6) | 380 | – |
| CC(=O)N1CCC[C@@H]1C(=O)N[C@@H](CCCN=C(N)N)C(=O)c1nc2ccccc2s1 | 14000 | IC50 (Tryptase beta-1 [8]): 2 nM |
| N=C(N)c1ccc2nc(Cc3nc4ccc(C(=N)N)cc4[nH]3)[nH]c2c1 | 140 | – |
| CC(=O)N1CCC[C@H]1C(=O)N[C@@H](CCCN=C(N)N)C(=O)c1nc2ccccc2s1 | 19 | – |
| N=C(N)NCCCCC(=O)c1nc2ccccc2s1 | – | NA (Tryptase beta-1 [2]): inactive; NA [3]: inactive |
